NALP1 inh = NALP1 inhibition; S. cerevisiae NALP1/ASC/caspase-1 growth, X-gal OD620, 72 h; inhibition, % at 10 µM; hit rate 0.61% among 280,000; AID 2071; in the data active means inhibition mostly above about 24%, no sharp cut-off; inactive means mostly below about 32%
A1 inh = inhibitors of the anti-apoptotic protein A1, read as caspase activation; MEF A1-2A-BIM cells, Caspase-Glo 3/7 luminescence, 3 h; percent of clofoctol response, vehicle zero; caspase activation, % (concentration not given with the values); hit rate 0.066% among 330,000; AID 2462;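 active means over half of replicate activation scores above 10%, or exactly half above 10 with the replicate mean above 10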
MC4R barr agon = agonists of human melanocortin 4 receptor (MC4R) beta-arrestin. P32245. U2OS MC4R beta-arrestin complementation, luminescence; percent of melanotan II response, DMSO zero. activation, % at 8.9 µM. hit rate 0.98% among 360,000;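 active means activation above a per-plate cutoff, the mean activation of sample wells on that plate plus 3 SD, cut at about 8% in these data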
Target sequence (P32245 whole entry, looked up): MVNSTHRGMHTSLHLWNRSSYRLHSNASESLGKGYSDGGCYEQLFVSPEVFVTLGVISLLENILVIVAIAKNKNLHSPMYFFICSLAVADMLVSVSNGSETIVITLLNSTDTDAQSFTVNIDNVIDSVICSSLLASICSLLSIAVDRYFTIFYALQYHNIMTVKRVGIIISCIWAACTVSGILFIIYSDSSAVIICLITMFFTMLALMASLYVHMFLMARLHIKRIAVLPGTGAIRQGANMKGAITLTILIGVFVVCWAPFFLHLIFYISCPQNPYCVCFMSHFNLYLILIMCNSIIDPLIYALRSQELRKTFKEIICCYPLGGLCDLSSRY
NLRP3 yeast inh = blocks the NALP3 inflammasome reconstituted in yeast; Yeast reconstituted NLRP3/ASC/caspase-1, beta-gal luminescence, 24 h; inhibition, % at 10 µM; hit rate 0.39% among 330,000; AID 2825;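 active means inhibition of 50% or more; inactive means inhibition below 50%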;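 further: plate controls were induced DMSO wells for no effect and uninduced yeast grown without galactose for full effect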
MC4R antag cAMP = antagonists of human melanocortin 4 receptor (MC4R); MC4R-expressing cells, MTII-stimulated cAMP, LANCE TR-FRET; inhibition, % at 6.5 µM; hit rate 0.48% among 360,000; AID 540295;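 active means inhibition above its plate's cutoff, the mean of tested wells on that plate plus 3 SD, cut at about 29% in these data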;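 further: 0% = Melanotan II alone and 100% = Melanotan II plus saturating MCL0020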
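System: U2OS cells stably expressing human melanocortin 4 receptor (MC4R). Reagent: Melanotan II challenge after compound preincubation. Doses: 6.5 µM. Times: 30-min compound, 1-h challenge, 1-h detection, room temperature. Measured by: TR-FRET with Eu-cAMP and labeled anti-cAMP, 671 nm. Replicates: singlicate.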
Tb MetRS inh = Trypanosoma brucei MetRS inhibition; hit rate 0.4% among 360,000; inhibition, % at 11.9 µM; AID 624268; purified T. brucei MetRS, ATP depletion, Kinase-Glo luminescence;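 active means inhibition above a per-plate cutoff of the control wells' mean inhibition plus 3 SD, cut at about 5.5% in these data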;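 further: 0% = DMSO wells median and 100% = median of wells with control inhibitor compound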
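Test system: purified T. brucei MetRS enzyme. Also added: ATP, methionine and E. coli bulk tRNA substrates. Compound: 11.9 µM single point. Schedule: 15 min enzyme-compound preincubation, 2 h reaction, 10 min detection, 25 °C. Signal: luciferase luminescence of residual ATP, Kinase-Glo. Evaluation: percent inhibition versus plate control medians. Controls: DMSO wells, low control.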
MC4R barr ag = human MC4R beta-arrestin agonism confirmation; shares compounds with MC4R barr agon; U2OS MC4R beta-arrestin recruitment, luminescence; scaled DMSO 0%, Melanotan II 100%; activation, % at 8.9 µM; hit rate 31% among 2,400;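 active means mean activation across replicates above the hit cutoff set in the earlier primary screen, cut at about 8% in these data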
MOR-DOR barr ag = OPRM1-OPRD1 heterodimer agonism counter-screen; shares compounds with MC4R barr agon; activation, % at 9.2 µM; U2OS PathHunter beta-arrestin, beta-gal luminescence; percent of deltorphin B response, DMSO zero; hit rate 5.8% among 2,400;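 active means mean activation across replicates exceeds the hit threshold derived in the earlier primary screen, cut at about 18% in these data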;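 further: 100% = deltorphin B at 0.9 µM final and 0% = DMSO alone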
* = called active by the depositor. A selection: hits, their analogues and other compounds. The true share with any hit is near 2.5%.

CCc1noc(C)c1C(=O)N(CC)CC(=O)NCc1ccc(F)cc1 was read as MC4R barr agon -1, MC4R antag cAMP 4 and Tb MetRS inh 0.
`NCCOc1ccccc1OCCN` gave NALP1 inh 1, A1 inh 0, MC4R barr agon 0, NLRP3 yeast inh 8, MC4R antag cAMP 7 and Tb MetRS inh -1.
Screening CON(C)C(=O)/C=C/c1ccc([B-](F)(F)F)cc1 returned MC4R barr agon 0, MC4R antag cAMP -5 and Tb MetRS inh -1.
`CC(C)(C)S(=O)(=O)N1Cc2ccc(CO)cc2[C@H]1CCO` gave MC4R barr agon -1, MC4R antag cAMP 2 and Tb MetRS inh 0.
Screening COc1ccc(-n2cc(-c3ccccc3)[n+]3c2CCCCC3)cc1 returned NALP1 inh -8, A1 inh -1, MC4R barr agon -2, NLRP3 yeast inh 13, MC4R antag cAMP 0 and Tb MetRS inh -1.
O=C(COc1c(Br)cc(Br)c2cccnc12)Nc1ccccc1F was read as NALP1 inh 1, A1 inh 0, MC4R barr agon 13*, NLRP3 yeast inh 9, MC4R antag cAMP -1, Tb MetRS inh 0, MC4R barr ag 2 and MOR-DOR barr ag 2.
`CCOc1ccc(NS(=O)(=O)c2ccc(SC)cc2)cc1` gave NALP1 inh 12, A1 inh 0, MC4R barr agon 11*, NLRP3 yeast inh 24, MC4R antag cAMP 3, Tb MetRS inh -1, MC4R barr ag 0 and MOR-DOR barr ag 7.
For O=C1N(Nc2ccccc2)C(c2ccc(Br)cc2)C12CCCC2 (stereo not drawn) the results were NALP1 inh 2, A1 inh -1, MC4R barr agon 4, NLRP3 yeast inh 6, MC4R antag cAMP 14 and Tb MetRS inh 0.
O=C(CSc1nnc(-c2cccs2)n1-c1ccccc1)Nc1ccccc1 was read as NALP1 inh -11, A1 inh 2, MC4R barr agon 11*, NLRP3 yeast inh 10, MC4R antag cAMP 22, Tb MetRS inh 0, MC4R barr ag 2 and MOR-DOR barr ag 7.
Screening COc1ccccc1NC(=O)Nc1cc(C(C)C)ccc1C returned NALP1 inh 5, MC4R barr agon 19*, NLRP3 yeast inh 17, MC4R antag cAMP -4, Tb MetRS inh 0, MC4R barr ag -1 and MOR-DOR barr ag 8.
For COc1ccc2nc(C)cc(SCC(=O)NNC(=O)COc3ccc(C)cc3)c2c1 the results were NALP1 inh 4, A1 inh inconclusive, MC4R barr agon 10*, NLRP3 yeast inh 4, MC4R antag cAMP 7, Tb MetRS inh 0, MC4R barr ag -2 and MOR-DOR barr ag 2.
Screening Cc1ccc2nc(-c3cccc(NC(=O)c4ccc5c(c4)OCCO5)c3)oc2c1 returned NALP1 inh 11, A1 inh 2, MC4R barr agon 23*, NLRP3 yeast inh -4, MC4R antag cAMP 12, Tb MetRS inh 0, MC4R barr ag 2 and MOR-DOR barr ag 4.
For CC1CCCCC12NC(=O)N(CC(=O)Nc1cccnc1)C2=O (stereo not drawn) the results were MC4R barr agon -2, MC4R antag cAMP 7 and Tb MetRS inh 0.
For O=C(CNC(=O)c1ccc(Br)o1)Nc1cccc(-c2cnc3ccccc3n2)c1 the results were NALP1 inh 26, A1 inh 0, MC4R barr agon 16*, NLRP3 yeast inh 4, MC4R antag cAMP 9, Tb MetRS inh -1, MC4R barr ag 0 and MOR-DOR barr ag 4.
For Cc1ccc(C(C)C)c(OCCNC(=O)c2ccccc2O)c1 the results were NALP1 inh -4, A1 inh 1, MC4R barr agon 13*, NLRP3 yeast inh 34, MC4R antag cAMP 4, Tb MetRS inh 0, MC4R barr ag 3 and MOR-DOR barr ag 11.
`O=C(NC(c1ccc(F)cc1)c1ccc2ccccc2n1)C1CCN(CCOc2ccc(Cl)cc2Cl)CC1` (stereo not drawn) gave MC4R barr agon 18*, MC4R antag cAMP 6, Tb MetRS inh 0, MC4R barr ag 12* and MOR-DOR barr ag 7.
`C=CCNC(=O)/C(C#N)=C/c1cn(-c2ccccc2)nc1-c1cccs1` gave NALP1 inh 4, A1 inh 0, MC4R barr agon 33*, NLRP3 yeast inh 9, MC4R antag cAMP 12, Tb MetRS inh -1, MC4R barr ag 9.1* and MOR-DOR barr ag 9.
For CC(=O)c1nn(-c2cccc(Br)c2)cc1C(=O)c1ccc(Cl)cc1 the results were NALP1 inh 31, A1 inh 0, MC4R barr agon 32*, NLRP3 yeast inh 8, MC4R antag cAMP -5, Tb MetRS inh 0, MC4R barr ag 13* and MOR-DOR barr ag 6.
Screening OCCNc1nc(Nc2ccc(Br)cc2)nc2ccccc12 returned NALP1 inh 18, A1 inh -1 and NLRP3 yeast inh 24.
O=C(Nc1cc(N2CCOCC2)ncn1)Nc1cccc2ccccc12 was read as NALP1 inh 10, A1 inh 0, MC4R barr agon 22*, NLRP3 yeast inh 20, MC4R antag cAMP 12, Tb MetRS inh -1, MC4R barr ag 7 and MOR-DOR barr ag 5.
O=C(NC(c1ccc(Cl)cc1)c1ccccn1)C1CCN(CCOc2ccc(Cl)cc2Cl)CC1 (stereo not drawn) was read as MC4R barr agon 18*, MC4R antag cAMP 8, Tb MetRS inh 1, MC4R barr ag 24* and MOR-DOR barr ag 15.
For Cn1nnc(NC(=S)NC(=O)c2ccc3ccccc3c2)n1 the results were MC4R barr agon -3, MC4R antag cAMP -8 and Tb MetRS inh 0.
O=C(COC(=O)/C=C/c1ccccc1Cl)NC(=O)Cc1ccccc1 was read as NALP1 inh 19, A1 inh 1, MC4R barr agon -1, NLRP3 yeast inh 14, MC4R antag cAMP -4 and Tb MetRS inh -2.
For c1ccc2c(C3OCC4(CCCCC4)CO3)cccc2c1 the results were MC4R barr agon 1, MC4R antag cAMP 11 and Tb MetRS inh 0.
